# Test results: ChEMBL document CHEMBL1151257, “Cytotoxic furanosesterterpenes from a marine sponge Psammocinia sp” (J Nat Prod, 2004)
# Key:
# [1] = system: A549; assay: Cytotoxicity against human A549 cells; format: functional; conditions: read-out: ED50 (the source's name)
# [2] = system: XF498; assay: Cytotoxicity against human XF498 cells; format: functional; conditions: read-out: ED50 (the source's name)
# [3] = system: SK-OV-3; assay: Cytotoxicity against human SKOV3 cells; format: functional; conditions: read-out: ED50 (the source's name)
# [4] = system: HCT-15; assay: Cytotoxicity against human HCT15 cells; format: functional; conditions: read-out: ED50 (the source's name)
# [5] = system: SK-MEL-2; assay: Cytotoxicity against human SK-MEL-2 cells; format: functional; conditions: read-out: ED50 (the source's name)
# [6] = system: Simian virus 40; assay: Inhibition of SV 40 DNA replication in human HeLa cells at 250 uM; format: functional; conditions: Betapolyomavirus macacae
# Outline: (§1)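 SV40 DNA replication reaction run at 37 °C for 2 h; replication quantified as acid-insoluble radioactivity.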
# [7] = system: Simian virus 40; assay: Inhibition of SV40 DNA replication in human HeLa cells at 125 uM; format: functional; conditions: Betapolyomavirus macacae; outline: as §1
# [8] = Inhibition of DNA polymerase alpha
# Outline: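 DNA polymerase α reaction incubated at 37 °C for 30 min; activity read as acid-insoluble radioactivity.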
# [9] = system: Simian virus 40; assay: Inhibition of SV 40 DNA replication in human HeLa cells at 500 uM; format: functional; conditions: Betapolyomavirus macacae; outline: as §1
IC50 [8] [µM],SMILES,EC50 [1] [µg/mL],EC50 [2] [µg/mL],EC50 [3] [µg/mL],EC50 [4] [µg/mL],EC50 [5] [µg/mL],inhibition at 250 µM [6] [%],inhibition at 125 µM [7] [%],inhibition at 500 µM [9] [%]
–,CC1=C(O)/C(=C/[C@H](C)CC/C=C(/C)CCC/C(C)=C\CCc2ccoc2)OC1=O,> 30,20.3,14.1,16,14.4,–,–,–
5,CC1=C(O)/C(=C/[C@H](C)CC/C=C(/C)CC/C=C(\C)CCCc2ccoc2)OC1=O,10.5,8.7,7.5,11,5.8,60,30,100
–,CC1=C(O)/C(=C/[C@H](C)CCC/C(C)=C/CC/C(C)=C/CCc2ccoc2)OC1=O,24.1,22.1,18.6,23.5,19,–,–,–
–,COc1cccc2c1C(=O)c1c(O)c3c(c(O)c1C2=O)C[C@@](O)(C(=O)CO)C[C@@H]3O[C@H]1C[C@H](N)[C@H](O)[C@H](C)O1 [DOXORUBICIN],0.03,0.15,0.15,0.12,0.05,–,–,–
–,CC1=C(O)[C@@H](C/C(C)=C/C=C/C(C)CCC/C(C)=C/CCc2ccoc2)OC1=O (some centres undefined) [ISOPALINURIN],> 30,10,16.5,> 30,10.7,–,–,–
–,CC1=C(O)[C@@H](C/C(C)=C/CCC(C)/C=C/C=C(\C)CCCc2ccoc2)OC1=O (some centres undefined) [PALINURIN],5.2,5.1,10.2,5.4,4.4,–,–,–
–,CC1=C/C(=C/[C@H](C)CCC(=O)/C(C)=C/CC/C(C)=C/CCc2ccoc2)OC1=O [PSAMMOCININ A1],> 30,28.1,> 30,20.5,7.5,–,–,–
–,CC1=C/C(=C/[C@H](C)CCC(=O)C(C)CCC/C(C)=C/CCc2ccoc2)OC1=O (some centres undefined) [PSAMMOCININ A2],7.5,10.5,12.3,11.7,4.8,–,–,–
–,COC1C=C(CC/C=C(\C)CC/C=C(\C)CCCC(C)/C=C2\OC(=O)C(C)=C2O)C(OC)O1 (centres undefined) [PSAMMOCININ B],8.2,7.8,12.6,19.2,7.5,–,–,–
